CHO parental Ca: signal in parental CHO cells, OX1R antagonist counter-screen | AID 463079 | parental CHO-K1, ATP-induced calcium, Fluo-8 fluorescence | inhibition, % at 5.6 µM | 330,000 compounds, 0.63% hits;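 active = inhibition above that plate's mean sample inhibition plus 3 SD, cut at about 26% in these data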;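 also: 0% = ATP-challenged DMSO wells and 100% = DMSO wells without ATP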
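Material: parental CHO cells / Compound: single nominal dose of 5.6 µM per compound / Signal: Fluo-8 fluorescence / Replicates: singlicate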
OX1R antag-1: OX1R (human) antagonism; O43613; OX1R-expressing cells, FRET antagonist read-out; inhibition, % at 6.6 µM; 330,000 compounds, 1.8% hits; AID 485270; in the data active = inhibition mostly above about 38%, no sharp cut-off; inactive = mostly below about 40%;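 also: 0% = agonist challenge alone and 100% = reference antagonist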
Target sequence (O43613 whole entry, looked up): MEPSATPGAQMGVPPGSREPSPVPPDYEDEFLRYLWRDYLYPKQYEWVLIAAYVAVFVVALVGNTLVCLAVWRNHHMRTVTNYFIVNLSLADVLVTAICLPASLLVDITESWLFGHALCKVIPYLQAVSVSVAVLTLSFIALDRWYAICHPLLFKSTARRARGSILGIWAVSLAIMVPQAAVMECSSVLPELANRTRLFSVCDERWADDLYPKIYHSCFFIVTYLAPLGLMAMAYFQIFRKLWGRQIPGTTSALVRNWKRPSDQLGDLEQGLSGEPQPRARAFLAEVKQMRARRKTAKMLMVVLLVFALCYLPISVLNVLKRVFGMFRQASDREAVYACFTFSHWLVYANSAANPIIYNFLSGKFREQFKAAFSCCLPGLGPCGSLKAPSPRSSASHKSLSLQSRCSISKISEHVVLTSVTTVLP
GalR3 antagonist: antagonists of human GalR3 | O60755 | HEK293 GalR3-CNG cAMP membrane potential fluorescence; galR3 body fused to GalR1 C-terminus | inhibition, % at 3 µM | 360,000 compounds, 0.44% hits;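 active = inhibition above the screen-wide average plus 3 SD, cut at about 13% in these data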;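 also: forskolin and galanin both at EC90 stimulate the cells; cAMP rise reported by CNG channel membrane potential dye signal; 0% = forskolin plus galanin with DMSO and 100% = forskolin alone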
GPR7 antag: blocks human GPR7 receptor signaling. inhibition, % at 4.4 µM. AID 1861. GPR7-expressing cells, fluorescence antagonist assay. 290,000 compounds, 1.1% hits. P48145; in the data active = inhibition above about 16%, passing the limit was not always enough;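 also: cells stimulated with the agonist NPW; 0% = agonist with vehicle and 100% = vehicle without agonist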
OX1R antag-2: human HCRTR1 antagonism | CHO/OX1R cells, Fluo-8 calcium fluorescence, orexin A | inhibition, % at 5 µM | 330,000 compounds, 0.43% hits;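 active = inhibition above its plate's threshold, mean inhibition of all tested compounds on the plate plus 3 SD, cut at about 37% in these data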;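 also: 0% = orexin A challenge wells and 100% = SB-334867-A antagonist wells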
GPR7 antag cf: human GPR7 antagonism, confirmation assay; GPR7-expressing cells, calcium fluorescence antagonist mode; inhibition, % at 4.4 µM; AID 1952; 2,400 compounds, 52% hits; shares compounds with GPR7 antag; in the data active = inhibition above about 24%;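 also: stimulated with the GPR7 agonist NPW; 0% = agonist plus vehicle and 100% = vehicle alone without agonist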
MCHR1 antagonist: antagonizes human MCHR1, a GPR7 antagonist counter-screen; shares compounds with GPR7 antag; MCHR1-expressing cells, fluorescence antagonist assay; inhibition, % at 4.4 µM; 2,400 compounds, 62% hits; in the data active = inhibition above about 22%;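 also: 0% = vehicle with agonist and 100% = vehicle without agonist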
An asterisk follows results filed as active. The list is not random: actives were taken first. Their share in the collection is about 3.1%.

What do the screens show for `CCOc1ccc(N=Cc2c(O)n(-c3ccc(C)c(C)c3)c(=O)[nH]c2=O)cc1`?
CHO parental Ca: -16; OX1R antag-1: 11; GalR3 antagonist: -5; GPR7 antag: 2; OX1R antag-2: -23

How did CC(C(=O)c1c[nH]c2ccccc12)N1CCc2ccccc2C1 (stereo not given) do in these assays?
CHO parental Ca: -14; OX1R antag-1: 16; GalR3 antagonist: -3; GPR7 antag: 22*; OX1R antag-2: -22; GPR7 antag cf: 14; MCHR1 antagonist: 17

Results for CCCCCc1cc(O)c2c3c(c(=O)oc2c1)CN(C)CC3 ?
CHO parental Ca: 9; OX1R antag-1: 6; GalR3 antagonist: -7; GPR7 antag: 6; OX1R antag-2: -5

What do the screens show for `CN(C)C1(CNC(=O)c2ccc(NS(=O)(=O)c3ccc(Cl)c(Cl)c3)cc2)CCCCC1`?
CHO parental Ca: -8; OX1R antag-1: 4; GalR3 antagonist: -2; OX1R antag-2: -6

What do the screens show for `Cc1ccc(OCC(=O)N2CCN(Cc3ccc([N+](=O)[O-])cc3)CC2)cc1`?
CHO parental Ca: 5; OX1R antag-1: 10; GalR3 antagonist: 3; GPR7 antag: 21*; OX1R antag-2: -9; GPR7 antag cf: 28*; MCHR1 antagonist: 36*

How did CCOc1ccc(N=Cc2c(O)n(-c3cc(C)cc(C)c3)c(=O)[nH]c2=O)cc1 do in these assays?
CHO parental Ca: -3; OX1R antag-1: 9; GalR3 antagonist: -4; GPR7 antag: 24*; OX1R antag-2: -19; GPR7 antag cf: -4; MCHR1 antagonist: 7

How did CN(C)C1(CNC(=O)Nc2ccc(Cl)c(Cl)c2)CCCCC1 do in these assays?
CHO parental Ca: -19; OX1R antag-1: 19; GalR3 antagonist: -13; GPR7 antag: 30*; OX1R antag-2: -13; GPR7 antag cf: 43*; MCHR1 antagonist: 47*

How did N#Cc1ccc(NC(=S)N2Cc3ccc(Br)cc3-n3nncc3C2)cc1 do in these assays?
GalR3 antagonist: -8

What do the screens show for `COC(=O)C1=C(c2cccc(C#N)c2)C[C@@H]2CC[C@H]1N2C(=O)NCc1ccco1`?
CHO parental Ca: -7; OX1R antag-1: 0; GalR3 antagonist: -7; OX1R antag-2: -20

Results for CCOc1cc2c(cc1OCC)-n1cccc1C(c1ccc(C)cc1C)NC2 (stereo not given) ?
CHO parental Ca: -22; OX1R antag-1: -6; GalR3 antagonist: -14; GPR7 antag: 38*; OX1R antag-2: -35; GPR7 antag cf: 19; MCHR1 antagonist: 23*

What do the screens show for `CCN1/C(=C\C=C\C2=[N+](CC)c3ccccc3C2(C)C)C(C)(C)c2ccccc21`?
CHO parental Ca: 100*; OX1R antag-1: 22; GPR7 antag: 98*; OX1R antag-2: 108*; GPR7 antag cf: 103*; MCHR1 antagonist: 106*

How did C[C@]12CCC3C(CC[C@H]4[C@@H](O)[C@H](O)CC[C@]34C)C1CCC2=O (stereo not given in full) do in these assays?
GalR3 antagonist: 8

Results for CNC(C)Cc1ccccc1Sc1ccc(O)cc1 (stereo not given) ?
CHO parental Ca: -6; OX1R antag-1: 6; GalR3 antagonist: -2; GPR7 antag: 30*; OX1R antag-2: 0; GPR7 antag cf: 30*; MCHR1 antagonist: 30*

Results for CC/C(=N\NC(=O)c1ccccc1)c1c(O)n(C2CCCCC2)c(=O)[nH]c1=O ?
CHO parental Ca: -10; OX1R antag-1: 4; GalR3 antagonist: 1; GPR7 antag: 7; OX1R antag-2: -1

What do the screens show for `CS(=O)(=O)N1Cc2cc(Br)ccc2-n2nncc2C1`?
GalR3 antagonist: -4

What do the screens show for `COC(=O)C1C2c3ccccc3C(c3ccccc32)C1(C)C(=O)OC` (stereo not given)?
GalR3 antagonist: -3

How did CC/C(=N\NC(=O)c1ccccc1Cl)c1c(O)n(C2CCCCC2)c(=O)[nH]c1=O do in these assays?
CHO parental Ca: -7; OX1R antag-1: 23; GalR3 antagonist: 1; GPR7 antag: 35*; OX1R antag-2: -4; GPR7 antag cf: 0; MCHR1 antagonist: 6

How did CCOC(=O)C1CCCN(c2ccc([N+](=O)[O-])c3nonc23)C1 (stereo not given) do in these assays?
GalR3 antagonist: -6; GPR7 antag: 45*; GPR7 antag cf: 42*; MCHR1 antagonist: 68*

How did O=C(Cn1c(NCCCl)nc2ccccc21)c1ccc(Br)cc1 do in these assays?
CHO parental Ca: -10; OX1R antag-1: 0; GalR3 antagonist: -6; OX1R antag-2: -17

How did CCN(CC)C(=O)c1ccc(NC(=O)COc2ccc(-c3nn(C)c(=O)c4ccccc34)cc2)cc1 do in these assays?
CHO parental Ca: -16; OX1R antag-1: 2; GalR3 antagonist: -5; GPR7 antag: 8; OX1R antag-2: -29

Results for Cc1cc(C(=O)O)c(C)n1C1CC1 ?
CHO parental Ca: -10; OX1R antag-1: 7; GalR3 antagonist: -4; GPR7 antag: 6; OX1R antag-2: -9

Results for CCC(=O)c1cn(Cc2ccc(C#N)cc2)c2ccccc12 ?
CHO parental Ca: -5; OX1R antag-1: 15; GalR3 antagonist: 0; GPR7 antag: 27*; OX1R antag-2: -13; GPR7 antag cf: 14; MCHR1 antagonist: 15

How did Cc1[nH]c2ccc(OC(F)(F)F)cc2c1CCNCc1cccc([N+](=O)[O-])c1 do in these assays?
CHO parental Ca: 29*; OX1R antag-1: 11; GalR3 antagonist: -13; GPR7 antag: 43*; OX1R antag-2: 14; GPR7 antag cf: 35*; MCHR1 antagonist: 75*

What do the screens show for `CN1CC=C(c2c[nH]c3ccccc23)CC1`?
CHO parental Ca: 11; OX1R antag-1: 8; GPR7 antag: -10; OX1R antag-2: -6

How did Cc1nn(C)c(C)c1P(=S)(c1c(C)nn(C)c1C)N(C)C do in these assays?
CHO parental Ca: -2; OX1R antag-1: 4; GalR3 antagonist: -5; GPR7 antag: 26*; OX1R antag-2: -10; GPR7 antag cf: -11; MCHR1 antagonist: -3

How did N#CCCn1cc(C(=O)Nc2ccc([N+](=O)[O-])cc2)c(-c2ccc3c(c2)OCCO3)n1 do in these assays?
CHO parental Ca: -9; OX1R antag-1: 0; GalR3 antagonist: -3; GPR7 antag: 25*; OX1R antag-2: 0; GPR7 antag cf: 1; MCHR1 antagonist: 13

What do the screens show for `CCCN(CCC)CCc1c[nH]c2ccccc12`?
GalR3 antagonist: -1

Results for CCC1(CC)C(=O)NC(=NCCc2c[nH]c3ccccc23)NC1=O ?
CHO parental Ca: 4; OX1R antag-1: 2; GalR3 antagonist: -2; GPR7 antag: 28*; OX1R antag-2: -7; GPR7 antag cf: -3; MCHR1 antagonist: 7
